ChEMBL document CHEMBL1137670, “First occurrence of an IMP metallo-beta-lactamase in Aeromonas caviae: IMP-19 in an isolate from France” (2007)

Assays:
[1] = substrate: CO/N=C(\C(=O)N[C@@H]1C(=O)N2C(C(=O)O)=C(COC(C)=O)CS[C@H]12)c1csc(N)n1; experiment: (§1) Activity of Aeromonas caviae A324R metallo-beta-lactamase IMP-19 expressed in Escherichia coli DH5alpha by computerized microacidimetric method
Procedure, shortened: (§2)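 IMP-19 purified from sonicated recombinant E. coli DH5alpha(pIP19). Purification: SP Sepharose in 50 mM MES-NaOH pH 6.0 with 0–500 mM NaCl gradient, then 5 mM ZnCl2 and Superose 12 in 20 mM MES-NaOH–100 mM NaCl pH 6.0; purity >97% by SDS-PAGE. Km and kcat measured three times by computerized microacidimetry; variation coefficients at most 10%.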

[2] = substrate: CO/N=C(\C(=O)N[C@@H]1C(=O)N2C(C(=O)[O-])=C(C[n+]3cccc4c3CCC4)CS[C@H]12)c1csc(N)n1; experiment: as §1; procedure, shortened: as §2
[3] = substrate: C[C@@H](O)[C@H]1C(=O)N2C(C(=O)O)=C(S[C@@H]3CN[C@H](C(=O)N(C)C)C3)[C@H](C)[C@H]12; experiment: as §1; procedure, shortened: as §2
[4] = substrate: CO[C@@]1(NC(=O)Cc2cccs2)C(=O)N2C(C(=O)O)=C(COC(N)=O)CS[C@@H]21; experiment: as §1; procedure, shortened: as §2
[5] = substrate: CC(C)(O/N=C(\C(=O)N[C@@H]1C(=O)N2C(C(=O)[O-])=C(C[n+]3ccccc3)CS[C@H]12)c1csc(N)n1)C(=O)O; experiment: as §1; procedure, shortened: as §2
[6] = substrate: CC1(C)S[C@@H]2[C@H](NC(=O)[C@H](C(=O)O)c3ccsc3)C(=O)N2[C@H]1C(=O)O; experiment: as §1; procedure, shortened: as §2
[7] = substrate: CCN1CCN(C(=O)N[C@@H](C(=O)N[C@@H]2C(=O)N3[C@@H]2SC(C)(C)[C@@H]3C(=O)O)c2ccccc2)C(=O)C1=O; experiment: as §1; procedure, shortened: as §2
[8] = substrate: CO/N=C(\C(=O)N[C@@H]1C(=O)N2C(C(=O)O)=C(COC(N)=O)CS[C@H]12)c1ccco1; experiment: as §1; procedure, shortened: as §2
[9] = substrate: CC1(C)S[C@@H]2[C@H](NC(=O)Cc3ccccc3)C(=O)N2[C@H]1C(=O)O; experiment: as §1; procedure, shortened: as §2
[10] = substrate: CC(=O)OCC1=C(C(=O)O)N2C(=O)[C@@H](NC(=O)Cc3cccs3)[C@H]2SC1; experiment: as §1; procedure, shortened: as §2
[11] = substrate: C[C@H]1[C@H](NC(=O)/C(=N\OC(C)(C)C(=O)O)c2csc(N)n2)C(=O)N1S(=O)(=O)O; experiment: as §1; procedure, shortened: as §2
[12] = substrate: C[C@@H](O)[C@H]1C(=O)N2C(C(=O)O)=C(SCCNC=N)C[C@H]12; experiment: as §1; procedure, shortened: as §2
[13] = substrate: CC1(C)S[C@@H]2[C@H](NC(=O)[C@H](N)c3ccc(O)cc3)C(=O)N2[C@H]1C(=O)O; experiment: as §1; procedure, shortened: as §2
[14] = substrate: CO/N=C(\C(=O)N[C@@H]1C(=O)N2C(C(=O)O)=C(COC(C)=O)CS[C@H]12)c1csc(N)n1; experiment: (§3) Ratio of Kcat to Km of Aeromonas caviae A324R metallo-beta-lactamase IMP-19 expressed in Escherichia coli DH5alpha by computerized microacidimetric method; procedure, shortened: as §2
[15] = substrate: CO/N=C(\C(=O)N[C@@H]1C(=O)N2C(C(=O)[O-])=C(C[n+]3cccc4c3CCC4)CS[C@H]12)c1csc(N)n1; experiment: as §3; procedure, shortened: as §2
[16] = substrate: C[C@@H](O)[C@H]1C(=O)N2C(C(=O)O)=C(S[C@@H]3CN[C@H](C(=O)N(C)C)C3)[C@H](C)[C@H]12; experiment: as §3; procedure, shortened: as §2
[17] = substrate: CO[C@@]1(NC(=O)Cc2cccs2)C(=O)N2C(C(=O)O)=C(COC(N)=O)CS[C@@H]21; experiment: as §3; procedure, shortened: as §2
[18] = substrate: CC(C)(O/N=C(\C(=O)N[C@@H]1C(=O)N2C(C(=O)[O-])=C(C[n+]3ccccc3)CS[C@H]12)c1csc(N)n1)C(=O)O; experiment: as §3; procedure, shortened: as §2
[19] = substrate: CC1(C)S[C@@H]2[C@H](NC(=O)[C@H](C(=O)O)c3ccsc3)C(=O)N2[C@H]1C(=O)O; experiment: as §3; procedure, shortened: as §2
[20] = substrate: CCN1CCN(C(=O)N[C@@H](C(=O)N[C@@H]2C(=O)N3[C@@H]2SC(C)(C)[C@@H]3C(=O)O)c2ccccc2)C(=O)C1=O; experiment: as §3; procedure, shortened: as §2
[21] = substrate: CO/N=C(\C(=O)N[C@@H]1C(=O)N2C(C(=O)O)=C(COC(N)=O)CS[C@H]12)c1ccco1; experiment: as §3; procedure, shortened: as §2
[22] = substrate: CC1(C)S[C@@H]2[C@H](NC(=O)Cc3ccccc3)C(=O)N2[C@H]1C(=O)O; experiment: as §3; procedure, shortened: as §2
[23] = substrate: CC(=O)OCC1=C(C(=O)O)N2C(=O)[C@@H](NC(=O)Cc3cccs3)[C@H]2SC1; experiment: as §3; procedure, shortened: as §2
[24] = substrate: C[C@@H](O)[C@H]1C(=O)N2C(C(=O)O)=C(SCCNC=N)C[C@H]12; experiment: as §3; procedure, shortened: as §2
[25] = substrate: CC1(C)S[C@@H]2[C@H](NC(=O)[C@H](N)c3ccc(O)cc3)C(=O)N2[C@H]1C(=O)O; experiment: as §3; procedure, shortened: as §2

B1: IMP-19 (Aeromonas caviae), A8QUY6 (protein)
chain: MKKLFVLCVCFLCSITAAGAALPDLKIEKLEEGVYVHTSFEEVNGWGVVSKHGLVVLVNTDAYLIDTPFTATDTEKLVNWFVERGYKIKGTISSHFHSDSTGGIEWLNSQSIPTYASELTNELLKKDGKVQAKNSFSGVSYWLVKNKIEVFYPGPGHTQDNVVVWLPEKKILFGGCFVKPDGLGNLGDANLEAWPKSAKILMSKYVKAKLVVSSHSEIGDASLLKRTWEQAVKGLNESKKPSQPSN
- Km [1]: 61 µM
- kcat [1]: 20.1 s⁻¹
- Km [2]: 48 µM
- kcat [2]: 14.3 s⁻¹
- Km [3]: 7 µM
- kcat [3]: 1 s⁻¹
- Km [4]: 33 µM
- kcat [4]: 9.7 s⁻¹
- Km [5]: 20 µM
- kcat [5]: 6.4 s⁻¹
- Km [6]: 140 µM
- kcat [6]: 683 s⁻¹
- Km [7]: 148 µM
- kcat [7]: 41.2 s⁻¹
- Km [8]: 95 µM
- kcat [8]: 16.4 s⁻¹
- Km [9]: 206 µM
- kcat [9]: 1010 s⁻¹
- Km [10]: 76 µM
- kcat [10]: 11 s⁻¹
- kcat [11]: < 0.1 s⁻¹
- Km [12]: 100 µM
- kcat [12]: 26.5 s⁻¹
- Km [13]: 207 µM
- kcat [13]: 456 s⁻¹
- kcat/Km [14]: 0.33
- kcat/Km [15]: 0.3
- kcat/Km [16]: 0.14
- kcat/Km [17]: 0.29
- kcat/Km [18]: 0.32
- kcat/Km [19]: 4.88
- kcat/Km [20]: 0.28
- kcat/Km [21]: 0.17
- kcat/Km [22]: 4.91
- kcat/Km [23]: 0.14
- kcat/Km [24]: 0.26
- kcat/Km [25]: 2.2
